Values belong to the compound of their own block, whether it stands above or below them.
Legend:
[1] = Stability in the solid state and in CDCl3 solution; assay type: physicochemical
[2] = in CHCl3; cited from earlier work
[3] = system: HepG2; assay: In vitro cytotoxicity; assay type: cell-based, human; conditions: read-out: IC50 HepG2; MTT assay, 72 h incubation
In short: (§1)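 Cell lines: HeLa (cervical epithelial carcinoma), HepG2 (hepatocellular carcinoma), MCF-7 (breast carcinoma), HCT-116 (colorectal carcinoma), and HCC827 and NCI-H460 (non-small cell lung carcinoma).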

[4] = system: NCI-H460; assay: In vitro cytotoxicity in the dark; assay type: cell-based, human; conditions: read-out: IC50 NCI-H460 (dark)
In short: as §1

[5] = system: NCI-H460; assay: Light-induced cytotoxicity assay; assay type: cell-based, human; conditions: for PI = IC50(dark)/IC50(light): NCI-H460, phototoxicity index
In short: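 NCI-H460 cells were incubated with test compound, then exposed to visible light at 2.8 mW cm–2 for 1 h. […] Phototoxicity index = IC50(dark)/IC50(light).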

[6] = system: HCT116; assay: In vitro cytotoxicity; assay type: cell-based, human; conditions: read-out: IC50 HCT116; MTT assay, 72 h incubation
In short: as §1

[7] = system: HCC827; assay: In vitro cytotoxicity; assay type: cell-based, human; conditions: read-out: IC50 HCC827; MTT assay, 72 h incubation
In short: as §1

Compound: C1=Cc2nc1c(-c1ccccc1)c1ccc([nH]1)c(-c1ccccc1)c1nc(c(-c3ccccc3)c3ccc([nH]3)c2-c2ccccc2)C=C1 [H2tpp]
Φso (quantum yield of singlet oxygen production) [2]: 0.55

Compound: N.N.[Cl][Pt][Cl] [Cisplatin]
IC50 [3]: 6.18 ± 0.82 µM | IC50 [4]: 3.96 ± 0.48 µM | PI = IC50(dark)/IC50(light) [5]: 0.86 | PI = IC50(dark)/IC50(light) ([5]; listed as cisplatin): < 1 | IC50 ([5]; read-out: IC50 NCI-H460 (light), visible light irradiation 2.8 mW cm^–2 for 1 h): 4.61 ± 0.31 µM | IC50 [6]: 6.94 ± 0.54 µM | IC50 [7]: 9.61 ± 0.81 µM

Next, values leading:

Stable in the solid state and in CDCl3 solution for [1]: 1 week
Compound: [Ir^III(tmp)(IMe)Cl] [1a]

Decomposes within ([1]; under ambient conditions): ≤ 1 days
Compound: [Ir^III(F20tpp)(IMe)Cl] [1c]

Stable in the solid state and in CDCl3 solution for [1]: 1 week
Compound: [Ir^III(tmp)(BIMe)Cl] [1b]

Stable in the solid state and in CDCl3 solution for [1]: 1 week
Compound: [Ir^III(F20tpp)(BIMe)Cl] [1d]
